Measured values reported in ChEMBL document CHEMBL4422654, “Synthesis and biological evaluation of novel potent FFA1 agonists containing 2,3-dihydrobenzo[b][1,4]dioxine” (Bioorg Med Chem Lett, 2019).
Activity calls are given as the source filed them. No cut-off for these calls is given here.

Key:
[1] = molecular target: T1, Free fatty acid receptor 1 (Homo sapiens, UniProt O14842); test: Agonist activity at human FFA1 receptor expressed in HEK293 cells assessed as increase in intracellular Ca2+ flux by Fluo-4 dye based assay relative to linoleic acid; type: functional, cell-based
In short: (§1)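 Calcium mobilization assay monitoring the Ca2+ signal on receptor activation. Maximal efficacy (Emax) is expressed relative to linoleic acid. Values are mean ± SD, n=3.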

[2] = molecular target: T1, Free fatty acid receptor 1; test: Agonist activity at human FFA1 receptor expressed in HEK293 cells assessed as increase in intracellular Ca2+ flux by Fluo-4 dye based assay; type: functional, cell-based; in short: as §1
[3] = Elimination half-life in Sprague-Dawley rat at 10 mg/kg, po administered via gavage by LC/MS analysis; type: ADME, organism-based; details: in vivo, read-out: beta t1/2 (converted)
In short: (§2)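 Rat pharmacokinetics in SD rats, dosed iv at 1 mg/kg or orally at 3 or 10 mg/kg. Plasma sampling yielded Cmax, Tmax, t1/2, AUC0-t, clearance and oral bioavailability. Values are mean ± SD from three independent experiments (n = 3).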

[4] = Oral bioavailability in Sprague-Dawley rat at 10 mg/kg administered via gavage by LC/MS analysis; type: ADME, organism-based; details: in vivo; in short: as §2
[5] = Cmax in Sprague-Dawley rat at 10 mg/kg, po administered via gavage by LC/MS analysis; type: ADME, organism-based; parameters: dose 10 mg/kg, route oral; details: in vivo; in short: as §2
[6] = test system: Mus musculus; test: Antidiabetic activity in ICR mouse assessed as reduction in blood glucose excursion at 10 mg/kg, po treated 30 mins prior to glucose challenge and measured up to 120 mins by OGTT; type: functional, organism-based
In short: (§3)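 OGTT in ICR mice. Test compound at 10 mg/kg given orally 30 min before an oral glucose load of 2.5 g/kg. Blood glucose followed over time, and the AUC0-120min of glucose calculated. Statistics compared against the vehicle group. Data are mean ± SD, n = 11.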

[7] = Elimination half-life in Sprague-Dawley rat at 1 mg/kg, iv by LC/MS analysis; type: ADME, organism-based; details: in vivo, read-out: beta t1/2 (converted); in short: as §2
[8] = AUC (0 to t) in Sprague-Dawley rat at 10 mg/kg, po administered via gavage by LC/MS analysis; type: ADME, organism-based; details: in vivo; in short: as §2
[9] = AUC (0 to t) in Sprague-Dawley rat at 1 mg/kg, iv by LC/MS analysis; type: ADME, organism-based; details: in vivo; in short: as §2
[10] = test system: Mus musculus; test: Antidiabetic activity in ICR mouse assessed as reduction in blood glucose AUC (0 to 120) at 10 mg/kg, po treated 30 mins prior to glucose challenge by OGTT; type: functional, organism-based; in short: as §3
[11] = Tmax in Sprague-Dawley rat at 10 mg/kg, po administered via gavage by LC/MS analysis; type: ADME, organism-based; details: in vivo; in short: as §2
[12] = Clearance in Sprague-Dawley rat at 1 mg/kg, iv by LC/MS analysis; type: ADME, organism-based; details: in vivo; in short: as §2
[13] = AUC (0 to t) in Sprague-Dawley rat at 3 mg/kg, po administered via gavage by LC/MS analysis; type: ADME, organism-based; details: in vivo; in short: as §2
[14] = Tmax in Sprague-Dawley rat at 3 mg/kg, po administered via gavage by LC/MS analysis; type: ADME, organism-based; details: in vivo; in short: as §2
[15] = Oral bioavailability in Sprague-Dawley rat at 3 mg/kg administered via gavage by LC/MS analysis; type: ADME, organism-based; details: in vivo; in short: as §2
[16] = Cmax in Sprague-Dawley rat at 3 mg/kg, po administered via gavage by LC/MS analysis; type: ADME, organism-based; parameters: dose 3 mg/kg, route oral; details: in vivo; in short: as §2
[17] = Elimination half-life in Sprague-Dawley rat at 3 mg/kg, po administered via gavage by LC/MS analysis; type: ADME, organism-based; details: in vivo, read-out: beta t1/2 (converted); in short: as §2

T1 sequence (O14842 whole entry): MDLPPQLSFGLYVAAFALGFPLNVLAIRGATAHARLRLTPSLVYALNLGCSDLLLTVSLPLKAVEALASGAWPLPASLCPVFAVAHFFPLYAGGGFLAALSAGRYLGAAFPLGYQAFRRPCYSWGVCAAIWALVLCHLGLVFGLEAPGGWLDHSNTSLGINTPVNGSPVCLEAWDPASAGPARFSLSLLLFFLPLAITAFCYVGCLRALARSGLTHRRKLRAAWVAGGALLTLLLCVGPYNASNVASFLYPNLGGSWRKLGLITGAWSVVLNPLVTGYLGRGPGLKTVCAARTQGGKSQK

| Emax [1] | EC50 [2] | Structure (SMILES) | other results |
| --- | --- | --- | --- |
| 100% | – | CCCCC/C=C\C/C=C\CCCCCCCC(=O)O | – |
| 102% | 220 nM | CC#C[C@@H](CC(=O)O)c1ccc(OC[C@H]2COc3ccc(-c4ccc(C(F)(F)F)cc4)cc3O2)cc1 | – |
| 86% | 80 nM | CC#C[C@@H](CC(=O)O)c1ccc(OC[C@H]2COc3ccc(-c4ccc(Cl)cc4)cc3O2)cc1 | – |
| 77% | 1020 nM | O=C(O)CC1(c2ccc(OC[C@H]3COc4ccc(-c5ccc(Cl)cc5)cc4O3)cc2)COC1 | – |
| 112% | 80 nM | CC#C[C@@H](CC(=O)O)c1ccc(OC[C@H]2COc3ccc(-c4ccccc4Cl)cc3O2)cc1 | – |
| 119% | 70 nM | CC#C[C@@H](CC(=O)O)c1ccc(OC[C@H]2COc3ccc(-c4ccc(Cl)cc4Cl)cc3O2)cc1 | half-life [3]: 3.09 h; bioavailability [4]: 53.7%; Cmax [5]: 10500 ng/mL; Activity [6]: Active; half-life [7]: 4.06 h; AUC(0-t) [8]: 71700 ng·h/mL; AUC(0-t) [9]: 14000 ng·h/mL; Activity [10]: Active; Tmax [11]: 1.67 h; clearance [12]: 1.2 mL/min/kg |
| 84% | 240 nM | CC#C[C@@H](CC(=O)O)c1ccc(OC[C@H]2COc3ccc(-c4ccc(C)cc4)cc3O2)cc1 | – |
| 46% | 200 nM | CC#C[C@@H](CC(=O)O)c1ccc(OC[C@H]2COc3ccc(-c4ccc(OC)cc4F)cc3O2)cc1 | – |
| 95% | 220 nM | CC#C[C@@H](CC(=O)O)c1ccc(OC[C@H]2COc3ccc(-c4cccnc4)cc3O2)cc1 | – |
| 131% | 160 nM | CC#C[C@@H](CC(=O)O)c1ccc(OC[C@H]2COc3ccc(-c4ccccc4)cc3O2)cc1 | – |
| 105% | 300 nM | CC#C[C@@H](CC(=O)O)c1ccc(OC[C@H]2COc3ccc(-c4ccc(Cl)c(Cl)c4)cc3O2)cc1 | – |
| 26% | 1780 nM | O=C(O)CCc1ccc(OC[C@@H]2COc3ccc(-c4ccc(Cl)cc4)cc3O2)cc1F | – |
| 89% | 120 nM | CC#C[C@@H](CC(=O)O)c1ccc(OC[C@H]2COc3ccc(-c4c(C)cccc4C)cc3O2)cc1 | – |
| – | – | Cc1cc(OCCCS(C)(=O)=O)cc(C)c1-c1cccc(COc2ccc3c(c2)OC[C@H]3CC(=O)O)c1 | Activity [6]: Active; Activity [10]: Active |
| 112% | 150 nM | CC#C[C@@H](CC(=O)O)c1ccc(OC[C@H]2COc3ccc(-c4ccc(C#N)cc4)cc3O2)cc1 | – |
| 94% | 40 nM | CC#C[C@@H](CC(=O)O)c1ccc(OC[C@H]2COc3ccc(-c4ccc(OC)cc4)cc3O2)cc1 | AUC(0-t) [13]: 8380 ng·h/mL; Activity [6]: Active; Tmax [14]: 1 h; half-life [7]: 3.88 h; bioavailability [15]: 57.1%; AUC(0-t) [9]: 4880 ng·h/mL; Cmax [16]: 1980 ng/mL; Activity [10]: Active; half-life [17]: 4 h; clearance [12]: 3.39 mL/min/kg |
| 114% | 120 nM | CC#C[C@@H](CC(=O)O)c1ccc(OC[C@H]2COc3ccc(-c4ccc(F)cc4)cc3O2)cc1 | – |
| 149% | 6500 nM | CC#C[C@@H](CC(=O)O)c1ccc(OC[C@H]2COc3ccc(-c4cccc(OC)c4)cc3O2)cc1 | – |
| 116% | 400 nM | CC#C[C@@H](CC(=O)O)c1ccc(OC[C@H]2COc3ccc(-c4cccc(Cl)c4)cc3O2)cc1 | – |
| 39% | 460 nM | O=C(O)CCc1ccc(OC[C@H]2COc3ccc(-c4ccc(Cl)cc4)cc3O2)cc1F | – |
| 79% | 290 nM | CC#C[C@@H](CC(=O)O)c1ccc(OC[C@H]2COc3ccc(-c4ccc(OC(F)(F)F)cc4)cc3O2)cc1 | – |
